In the library only some 4% were active in any assay of this set; here they are far more common.
OX1R antag-1 – antagonists of human orexin 1 receptor (OX1R). Orexin/Hypocretin receptor type 1 (Homo sapiens), O43613. OX1R-expressing cells, FRET antagonist read-out. inhibition, % at 6.6 µM. 330,000 compounds, 1.8% hits. AID 485270, 2010; in the data active = inhibition mostly above about 38%, no sharp cut-off; inactive = mostly below about 40%
CHO parental Ca – ATP-evoked calcium signal inhibitors, parental CHO, primary screen, counter-screen for OX1R antagonist project, cell-based, fluorescence, Fluo-8 calcium dye | parental CHO-K1, ATP-induced calcium, Fluo-8 fluorescence | inhibition, % at 5.6 µM | 330,000 compounds, 0.63% hits;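 active = inhibition above that plate's mean sample inhibition plus 3 SD, cut at about 26% in these data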
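Assay system: parental CHO cells; Read-out basis: percent inhibition of ATP-evoked calcium rise, normalized to controls; Benchmarks: ATP and no-ATP DMSO wells; Compound dosing: single nominal dose of 5.6 µM per compound; Signal: Fluo-8 calcium dye fluorescence; Also added: ATP as calcium-mobilizing challenge; Repeats: singlicate.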
TAAR1 agonist – human TAAR1 agonists, primary screen, Fluo-8 calcium fluorescence, CHO RD-HGA16 cells. Trace amine-associated receptor 1 (Homo sapiens), Q96RJ0. vehicle wells 0%, saturating PEA agonist 100%. activation, % at 3 µM. 360,000 compounds, 0.99% hits. AID 624467, 2012;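 active = activation above the mean activation of all test compounds in the run plus 3 SD, cut at about 38% in these data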
Target sequence (Q96RJ0 whole entry, looked up): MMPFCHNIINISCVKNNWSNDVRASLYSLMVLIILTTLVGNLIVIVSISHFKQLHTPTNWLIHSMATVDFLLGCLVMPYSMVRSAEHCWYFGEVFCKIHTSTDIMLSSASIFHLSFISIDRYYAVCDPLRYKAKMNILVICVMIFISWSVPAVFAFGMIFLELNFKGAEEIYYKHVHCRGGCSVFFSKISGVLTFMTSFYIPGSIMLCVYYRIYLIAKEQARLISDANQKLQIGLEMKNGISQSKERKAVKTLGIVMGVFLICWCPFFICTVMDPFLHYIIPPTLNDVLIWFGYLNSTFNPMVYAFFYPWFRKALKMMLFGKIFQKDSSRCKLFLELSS
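Test system: RD-HGA16 (CHO) cells co-expressing Gα16 and hTAAR1 / Benchmarks: DMSO vehicle as 0%, PEA at EC100 as 100% / Repeats: no replicates (n 1) / Measure: % activation from peak over basal fluorescence ratio, DMSO-to-PEA scaled / Timing: 17-24 h plating, Fluo-8 75 min 37 °C, 30 min RT / Technique: kinetic Fluo-8 calcium fluorescence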
NTR1 agonist – agonists of human NTR1, primary screen, imaging, U2OS cells, beta-arrestin-GFP, high content; 330,000 compounds, 0.17% hits; Neurotensin receptor type 1 (Homo sapiens), P30989; activation, % at 20 µM; NTR1-U2OS beta-arrestin-GFP spot imaging, agonist mode; AID 493036, 2011;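 active = activation at or above 40% of the spot to cytoplasm intensity ratio, with at least 20 cells analyzed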
TAAR1 antag – human TAAR1 antagonists, primary screen, Fluo-8 calcium fluorescence, CHO RD-HGA16 cells; Trace amine-associated receptor 1 (Homo sapiens), Q96RJ0; antagonist; inhibition, % at 3 µM; 360,000 compounds, 1.5% hits; AID 624466, 2012;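 active = inhibition above a per-plate cutoff, the mean inhibition of test compounds on that plate plus 3 SD, cut at about 49% in these data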
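Test system – hTAAR1-expressing CHO RD-HGA16 cells, Gα16-coupled · Also added – β-PEA at EC80 concentration, post-compound challenge · Compound – 3 µM, single point · Incubation – dye loading 75 min at 37 °C, then 30 min room temperature · Measured by – Fluo-8 intracellular calcium dye fluorescence, real-time kinetic reads · Benchmarks – vehicle and agonist controls · Replicates – singlicate, one well per test compound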
OX1R antag-2 – OX1R (HCRTR1) antagonists, primary screen, fluorescence, CHO/OX1R cells, Fluo-8 calcium, orexin A | Orexin/Hypocretin receptor type 1 (Homo sapiens), O43613 | Fluo-8 calcium fluorescence | inhibition, % at 5 µM | 330,000 compounds, 0.43% hits | AID 434989, 2010;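 active = inhibition above its plate's threshold, mean inhibition of all tested compounds on the plate plus 3 SD, cut at about 37% in these data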
Hits are given with their value.

CCOc1ccc(NC(=O)Nc2ccc3c(c2)N(C)C(=O)CS3)cc1 was read as OX1R antag-1 inactive, CHO parental Ca inactive, TAAR1 agonist inactive, NTR1 agonist inactive, TAAR1 antag 52 and OX1R antag-2 inactive.
Cc1ccc(N(C)S(=O)(=O)c2cccc(C(=O)OCC(=O)c3c(N)n(C)c(=O)n(C)c3=O)c2)cc1 was read as OX1R antag-1 inactive, CHO parental Ca inactive, TAAR1 agonist inactive, NTR1 agonist inactive, TAAR1 antag 66 and OX1R antag-2 inactive.
For CCOc1cccc2c1OC1(C)CC2NC(=O)N1c1cccc(Cl)c1 (stereo not given) the results were OX1R antag-1 44, CHO parental Ca inactive, TAAR1 agonist inactive, NTR1 agonist inactive, TAAR1 antag inactive and OX1R antag-2 inactive.
For CN1CCCCC(NC(=O)C2CCCCC2)C1=O (stereo not given) the results were TAAR1 agonist inactive and TAAR1 antag inactive.
OCCSc1nc(-c2ccccc2)nc2ccc(F)cc12 was read as OX1R antag-1 47, CHO parental Ca inactive, TAAR1 agonist inactive, NTR1 agonist inactive, TAAR1 antag inactive and OX1R antag-2 inactive.
CC(C)(C)C(=O)c1c(N)[nH]c(C(=O)c2ccccc2)c1-c1ccc(C(F)(F)F)cc1 was read as TAAR1 agonist inactive and TAAR1 antag inactive.
For Cc1ccc(NC(=O)Nc2ccc3c(c2)N(C)C(=O)CS3)nc1 the results were OX1R antag-1 inactive, CHO parental Ca inactive, TAAR1 agonist inactive, NTR1 agonist inactive, TAAR1 antag 49 and OX1R antag-2 inactive.
COc1ccc(S(=O)(=O)N(C)[C@H]2C[C@H]3c4cc(Oc5ccccc5C)ccc4CCN3C(=O)[C@H]2[C@H](C)O)cc1 was read as TAAR1 agonist inactive and TAAR1 antag inactive.
`Cc1cccc(OCc2nnc(SCC(=O)Nc3ccc(C)c(C)c3)o2)c1` gave OX1R antag-1 inactive, CHO parental Ca inactive, TAAR1 agonist inactive, NTR1 agonist inactive, TAAR1 antag 54 and OX1R antag-2 inactive.
CCCCn1c(N)c(N(Cc2ccccc2OC)C(=O)COc2ccc(F)cc2Cl)c(=O)[nH]c1=O was read as OX1R antag-1 inactive, CHO parental Ca inactive, TAAR1 agonist inactive, NTR1 agonist inactive, TAAR1 antag inactive and OX1R antag-2 inactive.
Cc1cccc2c1NC(=O)C21N2CCCC2C(C(=O)c2ccc3ccccc3c2)C12C(=O)Nc1ccccc12 (stereo not given) was read as OX1R antag-1 inactive, CHO parental Ca inactive, NTR1 agonist inactive and OX1R antag-2 inactive.
For O=C(COc1ccc2ccccc2c1Br)N1CCCCC1 the results were OX1R antag-1 inactive, CHO parental Ca inactive, NTR1 agonist inactive and OX1R antag-2 inactive.
`O=C(N1CCCCCC1)N1CCN(S(=O)(=O)c2cccc([N+](=O)[O-])c2)CC1` gave OX1R antag-1 52, CHO parental Ca inactive, TAAR1 agonist inactive, NTR1 agonist inactive, TAAR1 antag inactive and OX1R antag-2 inactive.
Screening c1ccc(COc2ccc(Nc3ncnc4nc[nH]c34)cc2)cc1 returned OX1R antag-1 inactive, CHO parental Ca inactive, TAAR1 agonist inactive, NTR1 agonist inactive, TAAR1 antag 56 and OX1R antag-2 inactive.
Screening C/C=C(/C)C(=O)O[C@@H]1c2c(ccc3ccc(=O)oc23)OC(C)(C)[C@@H]1OC(=O)/C(C)=C\C returned OX1R antag-1 inactive, CHO parental Ca 62, TAAR1 agonist inactive, NTR1 agonist inactive, TAAR1 antag inactive and OX1R antag-2 inactive.
`Cc1cc(Cl)ccc1OCC(=O)NNC(=O)c1cccnc1` gave OX1R antag-1 inactive, CHO parental Ca inactive, TAAR1 agonist inactive, NTR1 agonist inactive, TAAR1 antag inactive and OX1R antag-2 inactive.
Screening N[C@@H](Cc1ccc(O)cc1)C(=O)Nc1ccc2ccccc2c1 returned OX1R antag-1 inactive, CHO parental Ca inactive, TAAR1 agonist inactive, NTR1 agonist inactive, TAAR1 antag inactive and OX1R antag-2 inactive.
Screening COc1ccc(NC(=O)Nc2ccc([N+](=O)[O-])cc2)cn1 returned OX1R antag-1 inactive, CHO parental Ca 43, TAAR1 agonist inactive, NTR1 agonist inactive, TAAR1 antag inactive and OX1R antag-2 inactive.
For Cc1onc(C(=O)Nc2cccc(C(F)(F)F)c2)c1[N+](=O)[O-] the results were OX1R antag-1 inactive, CHO parental Ca inactive, TAAR1 agonist inactive, NTR1 agonist inactive, TAAR1 antag inactive and OX1R antag-2 inactive.

Screening data (PubChem)
